Results published in ChEMBL document CHEMBL1949668, “Synthesis of new α aminophosphonate system bearing Indazole moiety and their biological activity” (2012).

Experiments:
[1] = test system: Klebsiella pneumoniae; experiment: Antibacterial activity Klebsiella pneumoniae at 40 ug/disc after 24 hrs by agar disc diffusion method; format: functional; conditions: for zone of inhibition at 40 µg/disc: read-out: IZ
Outline: (§1)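 Agar disc diffusion. Strains were grown in Mueller Hinton broth for 18–24 h at 37 °C. The bacterial suspension was spread on Mueller Hinton agar, and dried loaded discs were placed on it once the plates were dry. Gentamycin and […] reference discs carried 40 mcg/disc from 1 mg/ml solutions. Plates were incubated 24 h at 37 °C, and clear inhibition zones were measured in mm.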

[2] = test system: Staphylococcus aureus; experiment: Antibacterial activity Staphylococcus aureus at 40 ug/disc after 24 hrs by agar disc diffusion method; format: functional; conditions: read-out: IZ; outline: as §1
[3] = test system: Salmonella typhimurium; experiment: Antibacterial activity Salmonella Typhimurium at 40 ug/disc after 24 hrs by agar disc diffusion method; format: functional, Salmonella enterica subsp. enterica serovar Typhimurium; conditions: for zone of inhibition at 40 µg/disc: Salmonella enterica, read-out: IZ; outline: as §1
[4] = test system: Bacillus subtilis; experiment: Antibacterial activity Bacillus subtilis at 40 ug/disc after 24 hrs by agar disc diffusion method; format: functional; conditions: for zone of inhibition at 40 µg/disc: read-out: IZ; outline: as §1
[5] = test system: Escherichia coli; experiment: Antibacterial activity Escherichia coli at 40 ug/disc after 24 hrs by agar disc diffusion method; format: functional; conditions: read-out: IZ; outline: as §1
[6] = test system: Pseudomonas aeruginosa; experiment: Antibacterial activity Pseudomonas aeruginosa at 40 ug/disc after 24 hrs by agar disc diffusion method; format: functional; conditions: read-out: IZ; outline: as §1

Row | Molecule | zone of inhibition at 40 µg/disc [1] [mm] | zone of inhibition at 40 µg/disc [2] [mm] | zone of inhibition at 40 µg/disc [3] [mm] | zone of inhibition at 40 µg/disc [4] [mm] | zone of inhibition at 40 µg/disc [5] [mm] | zone of inhibition at 40 µg/disc [6] [mm] | inhibition zone (IZ) [1] [mm] | inhibition zone (IZ) ([3]; Salmonella enterica subsp. enterica serovar Typhimurium) [mm] | inhibition zone (IZ) [4] [mm]
1 | NC[C@H]1O[C@H](O[C@H]2[C@H](O)[C@@H](O[C@H]3O[C@H](CO)[C@@H](O)[C@H](N)[C@H]3O)[C@H](N)C[C@@H]2N)[C@H](O)[C@@H](O)[C@@H]1O [KANAMYCIN] | 18 | 9 | 14 | 15 | 13 | 21 | – | – | –
2 | CCOP(=O)(OCC)C(NNC(=O)c1nn(C)c2ccccc12)c1cccc(F)c1 (stereo not drawn) | 8 | 3 | 4 | 4 | 5 | 7 | – | – | –
3 | GENTAMICIN | – | – | – | – | – | – | 13 | 11 | 15
4 | CCOP(=O)(OCC)C(NNC(=O)c1nn(C)c2ccccc12)c1ccc(C(F)(F)F)cc1 (stereo not drawn) | 7 | 5 | 5 | 4 | 3 | 6 | – | – | –
5 | CCOP(=O)(OCC)C(NNC(=O)c1nn(C)c2ccccc12)c1ccccc1 (stereo not drawn) | 3 | 2 | 2 | 5 | 0 | 1 | – | – | –
6 | CCOP(=O)(OCC)C(NNC(=O)c1nn(C)c2ccccc12)c1ccccc1Br (stereo not drawn) | 2 | 1 | 3 | 7 | 1 | 4 | – | – | –
